DAGLB inhibitor = DAGLB lipase inhibitors, primary screen, biochemical, fluorescence, HTS; HEK293T DAGLB membrane lysate, EnzChek fluorogenic substrate; inhibition, % at 5.17 µM; 0.059% of 340,000 active; AID 504411, 2011; in the data active = inhibition above about 34%;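 note: 0% = enzyme with vehicle and 100% = wells lacking enzyme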
Target sequence (Q8NCG7 whole entry, looked up): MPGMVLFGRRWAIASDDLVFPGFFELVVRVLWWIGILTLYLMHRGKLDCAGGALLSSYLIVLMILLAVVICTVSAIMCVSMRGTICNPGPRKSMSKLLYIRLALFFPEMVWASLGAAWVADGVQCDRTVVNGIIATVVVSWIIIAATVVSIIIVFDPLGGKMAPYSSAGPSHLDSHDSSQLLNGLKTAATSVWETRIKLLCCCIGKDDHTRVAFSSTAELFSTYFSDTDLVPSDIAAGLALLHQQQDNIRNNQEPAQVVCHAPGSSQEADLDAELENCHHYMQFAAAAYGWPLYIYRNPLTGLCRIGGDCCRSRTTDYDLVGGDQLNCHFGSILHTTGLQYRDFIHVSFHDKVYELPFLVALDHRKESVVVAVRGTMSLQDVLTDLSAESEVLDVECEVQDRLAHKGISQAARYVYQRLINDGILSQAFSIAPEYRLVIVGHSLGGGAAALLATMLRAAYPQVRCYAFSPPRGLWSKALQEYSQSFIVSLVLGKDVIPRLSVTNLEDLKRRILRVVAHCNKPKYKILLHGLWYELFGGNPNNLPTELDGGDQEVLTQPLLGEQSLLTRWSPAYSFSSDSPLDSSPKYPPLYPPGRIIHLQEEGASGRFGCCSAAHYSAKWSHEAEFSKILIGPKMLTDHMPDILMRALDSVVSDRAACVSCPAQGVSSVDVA
MPTP inh = mitochondrial permeability transition pore inhibitors, primary screen, biochemical, isolated mouse mitochondria, absorbance; Ca2+ swelling absorbance, 30 min; inhibition, % at 10 µM; 1.4% of 360,000 active; AID 602449, 2012;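 active = inhibition of 50% or more, scaled per plate between neutral and stimulator controls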;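 note: 0% = DMSO wells given calcium and 100% = 1 mM EGTA wells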
TAAR1 antagonist = human TAAR1 antagonists, primary screen, Fluo-8 calcium fluorescence, CHO RD-HGA16 cells; 1.5% of 360,000 active; antagonist; Trace amine-associated receptor 1 (Homo sapiens), Q96RJ0; inhibition, % at 3 µM;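 active = inhibition above a per-plate cutoff, the mean inhibition of test compounds on that plate plus 3 SD, cut at about 49% in these data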;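 note: 0% = DMSO plus EC80 beta-PEA response and 100% = DMSO alone without agonist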
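System: RD-HGA16 CHO cells with stable hTAAR1 and Gα16 | Probe or stimulus: EC80 β-phenethylamine stimulus | Dosing: 3 µM, single point | Times: Dye loading 75 min at 37 °C, then 30 min room temperature | Measured by: Fluo-8 calcium-sensitive fluorescence | Read-out basis: % inhibition of agonist calcium response | Replicates: n of 1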
TAAR1 ag = human TAAR1 agonists, primary screen, Fluo-8 calcium fluorescence, CHO RD-HGA16 cells; vehicle wells 0%, saturating PEA agonist 100%; activation, % at 3 µM; 0.99% of 360,000 active;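 active = activation above the mean activation of all test compounds in the run plus 3 SD, cut at about 38% in these data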
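test system = CHO RD-HGA16 cells carrying human TAAR1 plus Gα16 | schedule = 17-24 h seeding, 75 min 37 °C dye, 30 min RT | compound dosing = 3 µM single concentration | control set = DMSO and PEA EC100 | replicates = n 1 | signal = Fluo-8 fluorescence, 5 s baseline then 140 s kinetic read | measure = percent activation vs PEA EC100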
GPR7 antagonist = GPR7 receptor antagonists, primary screen, cell-based, fluorescence, single concentration; Neuropeptides B/W receptor type 1 (Homo sapiens), P48145; GPR7-expressing cells, fluorescence antagonist assay; inhibition, % at 4.4 µM; 1.1% of 290,000 active; AID 1861, 2009; in the data active = inhibition above about 16%, passing the limit was not always enough;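 note: cells stimulated with the agonist NPW; 0% = agonist with vehicle and 100% = vehicle without agonist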
TAAR1 ag conf = human TAAR1 agonists, retest of hits, confirmation, Fluo-8 calcium fluorescence, CHO RD-HGA16 cells; scaled: DMSO 0%, maximal phenethylamine 100%; shares compounds with TAAR1 ag; 82% of 2,400 active; activation, % at 3 µM;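 active = activation above a cutoff set at the run's mean compound activation plus 3 SD, cut at about 39% in these data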
Ga16 nonsel ag = nonselective calcium mobilization agonists, CHO-Ga16 cells, counter-screen for hTAAR1 agonist project, cell-based, fluorescence, CHO-Ga16 parental line | shares compounds with TAAR1 ag | Fluo-8 calcium fluorescence; normalized to maximal ATP response, DMSO zero | activation, % at 3 µM | 50% of 2,400 active | AID 651787, 2012;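 active = activation above the run cutoff, the mean activation over all tested wells plus 3 SD, cut at about 12% in these data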;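 note: 0% = DMSO wells and 100% = maximal ATP response on the peak over basal ratio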
TAAR1 desens = TAAR1 desensitization by agonist hits, confirmation, counter-screen for TAAR1 agonist project, cell-based, fluorescence, tachyphylaxis | shares compounds with TAAR1 ag | CHO RD-HGA16 hTAAR1, Fluo-8 calcium, beta-PEA response inhibition | inhibition, % at 3 µM | 46% of 2,400 active;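 active = inhibition above the run cutoff, the mean inhibition of all test compounds plus 3 SD, cut at about 49% in these data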;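 note: beta-PEA stimulus applied at its EC80; loss of beta-PEA calcium signal after compound pretreatment read as receptor desensitization; 0% = DMSO with beta-PEA at EC80 and 100% = DMSO alone without agonist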
Ga16 antag count = inhibition of ATP-evoked calcium response in CHO-Ga16 cells, counter-screen for TAAR1 agonist project, cell-based, fluorescence; AID 651952, 2012; CHO-Ga16 ATP-induced calcium, Fluo-8 fluorescence; 39% of 2,400 active; shares compounds with TAAR1 ag; inhibition, % at 3 µM;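 active = inhibition above the plate's mean compound inhibition plus 3 SD, computed per plate, cut at about 22% in these data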;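 note: 0% = EC80 ATP with DMSO and 100% = DMSO wells without ATP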
* = called active by the depositor; . = no result given. In the library only some 4% were active in any assay of this set; here they are far more common.

SMILES	DAGLB inhibitor	MPTP inh	TAAR1 antagonist	TAAR1 ag	GPR7 antagonist	TAAR1 ag conf	Ga16 nonsel ag	TAAR1 desens	Ga16 antag count
CCCc1nc2ccc(C)cn2c1Cc1ccc(OC)cc1C	.	-1.7	-13.0	-0.2	.	.	.	.	.
CCN(CC)C(=O)c1ccc(/C=C/c2c[nH]c3ccccc23)[n+](C)c1	-17.1	0.5	-11.5	25.1	1.6	.	.	.	.
COc1ccc([C@H]2/C=C\CN(S(=O)(=O)c3cccc4cccnc34)[C@@H](C)C(=O)N2Cc2ccc(F)cc2)cc1	-1.8	1.1	41.4	7.2	.	.	.	.	.
COc1cc(C(c2nnnn2C2CCCC2)N2CCc3ccccc3C2)ccc1O (centres undefined)	-6.2	-1.1	99.8*	85.1*	3.1	90.7*	0.1	97.4*	6.9
Cc1cc(Nc2cccc(Br)c2)cc(=O)n1-c1cccc(Br)c1	.	.	-22.2	-0.4	.	.	.	.	.
O=C(NNC(=S)NC(=O)c1ccco1)c1ccc(F)cc1	1.5	0.3	-16.8	8.7	-9.5	.	.	.	.
Cc1cc(/C=N/NC(=O)CC2(C)OCCO2)c(C)n1-c1cc(Cl)cc(Cl)c1	-2.8	3.8	4.4	71.5*	-13.1	84.5*	50.2*	5.3	1.1
CC(C)C[C@H]1CNC(=S)N1C[C@H]1CCCN1C[C@H](CC(C)C)N1C[C@H](Cc2ccc(O)cc2)N(CC2CCCCC2)C1=S	.	5.8	-33.6	-1.3	.	.	.	.	.
C/C=C/c1cccc(-c2nc(C(=O)NC3CCC3)cc3c2[C@H](CCO)N(S(=O)C(C)(C)C)C3)c1 (some centres undefined)	.	-0.3	-20.2	1.0	.	.	.	.	.
COc1ccc(CC(N)c2csc(Nc3cccc(OC)n3)n2)cc1 (centres undefined)	.	1.9	26.4	61.3*	.	70.7*	29.9*	35.2	28.8*
O=C(O)C1C2C=CC(C3CC23)C1C(=O)NCCc1ccccc1 (centres undefined)	-2.9	-15.0	93.2*	90.6*	-6.8	96.3*	3.5	97.1*	12.3
N#C/C(=C/c1ccc(N2CCCCC2)o1)C(=O)Nc1ccc(Cl)cc1	-81.1	1.2	108.6*	312.3*	10.4	127.3*	165.7*	95.6*	92.2*
CC(C)c1ccc(NC2CCCN(C(=O)CCN3CCCC3=O)C2)cc1 (centres undefined)	-2.4	0.7	-32.8	3.2	-9.9	.	.	.	.
Oc1ccc(C=NCC2COc3ccccc3O2)cc1 (centres undefined)	-3.8	-0.2	.	.	0.8	.	3.7	.	3.5
CCOC(=O)C1CN(C(=O)OCC)CC1=NNC(N)=O (centres undefined)	-5.6	-3.0	-6.3	1.4	.	.	.	.	.
CCCOc1ccc(C(=O)NNC(=S)NC(=O)c2cc(-c3ccccc3)nc3ccccc23)cc1	2.7	30.0	21.8	55.1*	-9.0	82.5*	71.5*	76.7*	73.7*
Cc1cc(C)c2cc3c(N)c(C(=O)N4CCc5ccccc5C4)sc3nc2c1	5.5	1.2	11.5	78.0*	-6.5	55.8*	12.3*	39.9	39.4*
O=C(O)c1ccccc1NS(=O)(=O)c1cccc(-n2sc3ccccc3c2=O)c1	7.1	12.7	-6.6	16.0	-7.7	.	.	.	.
CN(c1ccccc1)c1nc(-n2ccnc2)nc(-n2ccnc2)n1	1.5	-3.0	6.0	3.5	-18.2	.	.	.	.
Cc1ccccc1-c1ccc2c(c1)[C@@H]1C[C@H](N(C)S(=O)(=O)c3ccc(Cl)cc3)[C@H]([C@H](C)O)CN1CC2	.	.	-43.5	-0.1	.	.	.	.	.
O=C(CC1CCCC1)N[C@H](C(=O)N1CCC[C@H]1C(=O)NCCc1ccccc1Cl)c1ccccc1	.	.	53.2*	55.3*	.	86.1*	7.0	79.5*	10.9
Nc1[nH]c(C(=O)c2ccccc2)c(-c2ccccc2C(F)(F)F)c1C(=O)NCCc1cccs1	.	2.8	-3.2	47.9*	.	29.5	3.6	20.7	12.7
Cc1ccc(C)c(Nc2c([N+](=O)[O-])ccc3nonc23)c1	14.7	0.7	-3.9	71.5*	-18.5	66.3*	39.7*	-8.4	-12.2
CCN1C(=O)/C(=C/C=C2\N(CC)c3cc(S(=O)(=O)N(C)C)ccc3N2c2ccccc2)SC1=S	-16.2	28.1	36.3	61.8*	-3.2	48.4*	56.4*	71.9*	77.6*
O=C(CCS(=O)(=O)c1ccc2c(c1)NC(=O)CO2)NCCc1ccccc1	0.1	-1.3	27.1	66.2*	-11.0	62.1*	-0.9	4.6	-0.7
SMILES	DAGLB inhibitor	MPTP inh	TAAR1 antagonist	TAAR1 ag	GPR7 antagonist	TAAR1 ag conf	Ga16 nonsel ag	TAAR1 desens	Ga16 antag count
NC(c1csc(NC(=O)Nc2cccc(Cl)c2)n1)c1ccccc1Cl (centres undefined)	.	4.9	34.3	52.1*	.	66.2*	27.3*	64.3*	46.6*
COc1cccc(Nc2nc(C(N)COCc3ccccc3)cs2)n1 (centres undefined)	.	4.1	33.0	58.9*	.	80.0*	10.7	55.9*	14.9
Cn1cccc1/C=N/n1c(-c2ccc(Cl)cc2Cl)n[nH]c1=S	6.0	-0.1	29.0	62.3*	11.1	52.6*	26.2*	25.9	23.9*
Cc1cc(Nc2cccc(O)c2)c2ccccc2n1	.	.	.	.	-2.0	.	.	.	.
CC1C(c2ccccc2)OCCN1C(=S)Nc1ccc(S(=O)(=O)N2CCCCC2)cc1 (centres undefined)	-0.9	3.0	10.1	54.6*	.	56.1*	7.5	33.6	32.3*
CCc1ccc(-c2cc(C(=O)N/N=C/c3ccccn3)[nH]n2)cc1	2.2	-1.7	1.1	10.3	-8.9	.	.	.	.
COc1ccc(NC(=O)C(c2ccccc2F)n2c(=O)c(-c3cc4ccccc4[nH]3)nc3ccccc32)cc1 (centres undefined)	.	2.8	-22.9	0.8	.	.	.	.	.
CC(C)C1CC(N(C)C)=CC(=S)N1 (centres undefined)	.	.	-7.5	0.8	.	.	.	.	.
CCCc1c(O)c2ccccc2[nH]c1=O	1.4	-0.7	3.2	6.2	-12.5	.	.	.	.
Cc1ccc(S(=O)(=O)n2nc(OC(=O)c3cccc(F)c3)cc2N)cc1	4.0	-0.5	8.8	103.1*	5.2	56.5*	38.5*	26.0	15.2
Cc1ccc(NC(=O)N2CCc3ccccc32)cc1C	-6.2	6.3	-18.2	5.1	-14.6	.	.	.	.
COc1cccc(CNc2nc3cc(-c4cccc(C(=O)NCCO)c4)sc3c(=O)n2C)c1	.	-0.4	17.6	0.4	.	.	.	.	.
